Arbovirus anti – blocks arbovirus infection. arbovirus infection cell-based antiviral screen. inhibition, % at 10 µM. hit rate 0.37% among 200,000. AID 1251; in the data active means inhibition above about 30%
CHOP inh – CHOP inhibition in unfolded protein response | AID 2732 | CHO-K1 CHOP-promoter luciferase, tunicamycin-induced, 15-18 h | hit rate 3.8% among 220,000 | inhibition, % at 10 µM;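 active means compounds that reduced the stress-induced luciferase reporter signal by more than about 70% of percent inhibition, limit read from the data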;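 further: 0% = tunicamycin plus vehicle and 100% = wells without tunicamycin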
Lmaj promast – inhibitors of Leishmania major promastigote growth; Leishmania major promastigotes, resazurin fluorescence viability; inhibition, % at 10 µM; hit rate 9% among 200,000; AID 1063;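 further: promastigotes grown with compound for 44 hours at 28 °C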
PKD1 inh – blocks activity of human protein kinase D1. Q15139. hit rate 0.056% among 200,000. AID 797. PKD1 kinase fluorescence polarization assay. inhibition, % (test concentration not listed)
Rad51 HR inh – blocks human Rad51 in homologous recombination; Q06609; hRad51 DNA strand exchange, fluorescence dequenching; inhibition, % at 10 µM; hit rate 0.085% among 200,000; AID 1385;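 active means inhibition above 40% at the single screening dose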;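 further: 0% = DMSO control wells and 100% = blanks with heterologous ssDNA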
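Test system – preformed human Rad51 ssDNA filaments · Reagent – Donor/quencher-labelled 47-bp dsDNA substrate · Incubation – 37 °C 15-min filament assembly, 30-min compound preincubation, 15-min exchange · Signal – FRET fluorescence dequenching, excitation 485 nm, emission 520 nm · Read-out – percent inhibition from fluorescence, normalised to plate control and blank means · Benchmarks – plate control and blank wells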
Wee1 stabilizer – inhibitors of human Wee1 degradation; P30291; HeLa Luc-Wee1K328M stability, luciferase luminescence; 100% = proteasome inhibitor MG132 effect; reporter increase, % at 5 µM; hit rate 1.2% among 220,000; AID 1321;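 active means activation above the mean of all tested compounds plus 3 SD, set per screening run, cut at about 8.8% in these data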;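 further: cells exposed to compound for 20 h before luminescence read; 0% = DMSO alone and 100% = MG132 at 30 µM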
Target sequence (P30291 whole entry K328M): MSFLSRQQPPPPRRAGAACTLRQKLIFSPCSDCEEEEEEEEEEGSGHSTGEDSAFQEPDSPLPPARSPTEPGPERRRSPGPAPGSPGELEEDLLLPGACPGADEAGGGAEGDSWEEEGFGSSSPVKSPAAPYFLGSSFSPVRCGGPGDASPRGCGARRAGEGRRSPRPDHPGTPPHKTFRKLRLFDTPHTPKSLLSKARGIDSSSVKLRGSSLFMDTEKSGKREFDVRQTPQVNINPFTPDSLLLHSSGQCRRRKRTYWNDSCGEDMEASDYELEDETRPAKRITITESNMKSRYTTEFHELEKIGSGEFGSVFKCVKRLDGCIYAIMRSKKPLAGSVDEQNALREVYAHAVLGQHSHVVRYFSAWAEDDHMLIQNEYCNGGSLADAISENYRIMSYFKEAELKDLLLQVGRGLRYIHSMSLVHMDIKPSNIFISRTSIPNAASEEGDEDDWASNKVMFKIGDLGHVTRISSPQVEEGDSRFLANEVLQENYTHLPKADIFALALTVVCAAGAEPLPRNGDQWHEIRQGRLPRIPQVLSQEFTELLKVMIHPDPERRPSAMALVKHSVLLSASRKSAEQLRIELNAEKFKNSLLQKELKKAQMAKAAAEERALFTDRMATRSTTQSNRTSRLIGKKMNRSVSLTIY
An asterisk follows results filed as active; i = inactive; . = no result given. An excerpt weighted towards active compounds, which were near 12% of everything screened. Unless noted, no stated cut-off is given here; in the data, active means inhibition above about 50%; inactive means the rest.

SMILES	Arbovirus anti	CHOP inh	Lmaj promast	PKD1 inh	Rad51 HR inh	Wee1 stabilizer
c1ccc(-c2nc(NCCCN3CCOCC3)c3ccccc3n2)cc1	-10	30	62*	-5	-3	-2
CCCCn1c(-c2csc3c2CCC(C)C3)n[nH]c1=S (stereo unspecified)	13	84*	19	0	0	1
O=C(C1CCN(C2CCN(CC3CC=CCC3)CC2)CC1)N1CCOCC1 (stereo unspecified)	-17	-19	76*	-1	5	-5
CCC(C)(C)NC(=O)c1ccc(S(=O)(=O)N2CCCCCC2)cc1	4	-3	-3	-4	-4	4
CC(C)[C@H](NC(=O)c1cccc(S(=O)(=O)N2CCOCC2)c1)C(=O)Nc1nccs1	5	10	-11	-4	7	-2
COc1ccc(-c2csc3nc(C(C)C)oc(=O)c23)cc1OC	-5	11	7	-6	-4	1
O=C(CS(=O)(=O)Cc1ccccc1)N1CCN(c2cccc(C(F)(F)F)c2)CC1	10	55	-1	-4	-10	-2
O=C(COC(=O)C12CC3CC(CC(C3)C1)C2)NCCc1ccccc1	1	77*	-6	2	0	-1
CN1/C(=C\C(=O)C[n+]2ccc3ccccc3c2)C(C)(C)c2ccccc21	19	3	100*	-4	0	-1
Cc1cc2cc(CNC(=O)c3cc4ccccc4o3)ccc2n1C	9	89*	14	-7	4	4
O=C(CNC1CCCCC1)Nc1cc(S(=O)(=O)N2CCOCC2)ccc1Cl	11	-3	3	0	-2	1
Cc1cccc(OCCn2c(-c3ccco3)nc3ccccc32)c1	-22	24	22	-4	1	1
COc1ccc(C(=O)/C=C/c2ccc(N(C)C)cc2)c(OC)c1	.	-3	.	.	i	3
O=C1NC[C@H](Cc2ccccc2)N(CC2CCCCC2)C1=O	.	11	.	.	-6	.
CCN1CCN(S(=O)(=O)CC2(C)C3CCC2(C)C(=O)C3Br)CC1 (stereo unspecified)	0	-2	38	6	-2	1
Cc1ccc(C(=O)c2coc3c2C(=O)C(=O)c2ccccc2-3)cc1	-32	-21	100*	1	.	3
c1cncc(C(c2nnnn2C2CCCC2)N2CCN(Cc3ccc4c(c3)OCO4)CC2)c1 (stereo unspecified)	-4	56	91*	0	7	0
O=C(CCCOc1ccccc1)N1CCc2ccccc2C1	4	47	-5	-5	-5	-3
O=c1c(Cc2ccc(Cl)cc2Cl)c(O)ccn1CCCN1CCOCC1	4	-1	-1	11	29	0
CN(CC1CCOCC1)C(=O)CC1C(=O)NCCN1C/C=C/c1ccccc1 (stereo unspecified)	4	-6	0	3	-10	-3
Cc1ccc(-c2cc(C(=O)N/N=C/c3ccco3)[nH]n2)cc1	1	9	19	1	.	-2
CCCCNC(=O)c1cccc2c(=O)c(C)c(-c3ccccc3)oc12	-8	8	1	-12	-7	1
COc1ccc(S(=O)(=O)N2Cc3ccccc3CC2C(=O)Nc2nccs2)cc1 (stereo unspecified)	6	32	99*	0	.	1
CC(CC(=O)N1CCN(c2ccc(C(F)(F)F)cn2)CC1)n1ccnc1 (stereo unspecified)	17	1	11	-1	9	0
O=C(c1cc2ccccc2c(=O)o1)N1CCCCCC1	5	-53	-3	0	-19	-2
SMILES	Arbovirus anti	CHOP inh	Lmaj promast	PKD1 inh	Rad51 HR inh	Wee1 stabilizer
Cc1ccc(C)c(NS(=O)(=O)c2ccc3c(c2)Cc2cc(S(=O)(=O)Nc4cc(C)ccc4C)ccc2-3)c1	-11	83*	21	-3	2	-1
O=C(c1cc([N+](=O)[O-])cc([N+](=O)[O-])c1)N(Cc1nnc(-c2ccccc2Cl)o1)C1CC1	5	-5	82*	3	-4	0
OC1CCCN(Cc2ccc3c(c2)Cc2ccccc2-3)C1 (stereo unspecified)	-30	57	73*	2	-3	-4
COc1ccc(COCC(O)CN2CCC(CN3C(=O)c4cccc5cccc(c45)C3=O)CC2)cc1OC (stereo unspecified)	-27	33	22	-5	.	-3
Cc1ccc(C(=O)CC2(O)C(=O)N(C)c3ccccc32)s1 (stereo unspecified)	4	-5	-3	-8	3	-1
N[C@@H](CCCC(=O)O)C(=O)O	.	-3	.	.	.	.
CCOc1ccccc1C(=O)Nc1nccs1	-3	14	-3	-5	134*	2
CN(/N=C/C=C/c1ccccc1)C1=NS(=O)(=O)c2ccccc21	4	14	-3	-10	-3	0
COc1ccc(NC(=S)N(CCCN2CCOCC2)C(C)c2cc3cccc(OC)c3o2)cc1 (stereo unspecified)	8	16	6	-1	14	1
c1ccc(-c2nc3c(ccc4ccccc43)[nH]2)nc1	-2	-102	100*	-5	0	7
CC1=C(C(=O)O)N2C(=O)[C@@H](NC(=O)C(N)C3=CCC=CC3)[C@H]2SC1 (stereo partly specified)	.	-22	.	.	.	.
CCC(=O)NC(=S)Nc1ccc(NC(=O)c2ccccc2[N+](=O)[O-])cc1	-11	-5	-1	-17	2	-2
COC(=O)c1ccc(SCC(=O)N2CCC(C)CC2)c([N+](=O)[O-])c1	0	23	64*	0	4	0
Cc1ncc(CO)c(/C=N/NC(=O)c2ccc(O)cc2)c1O	-14	3	0	-8	4	-2
Cc1ccccc1OCCNC(=O)CSc1ccc(C(F)(F)F)cc1[N+](=O)[O-]	2	52	-3	6	-3	1
COc1ccccc1CC(Cc1nc2ccccc2[nH]1)c1nc2ccccc2[nH]1 (stereo unspecified)	-15	18	98*	11	6	7
CCOc1ccc(NC(=S)NC2CC3CCC(C2)N3Cc2ccco2)cc1 (stereo unspecified)	5	12	68*	-4	-15	-2
O=C(CN(c1ccc(Cl)cc1)S(=O)(=O)c1ccccc1)N1CCN(c2ccccc2)CC1	-7	73*	2	3	-5	2
CN(C)S(=O)(=O)c1ccc(N2CCCC2)c(C(=O)NCC2CCCCC2)c1	-2	25	7	-7	1	-1
COc1cc(/C=N/NC(=O)c2cccnc2)ccc1OCC(=O)Nc1ccccc1Cl	9	32	-5	3	-10	-2
N=C1C(c2ccccc2)=C(O)CN1c1cccc(S(=O)(=O)NCc2ccco2)c1	.	2	.	.	0	9.2*
CCN(CC)S(=O)(=O)c1cccc(C(=O)N/N=C/c2cccc(O)c2O)c1	-32	36	98*	-7	-3	-1
CC(C)N(Cc1cn[nH]c1-c1ccc(-c2ccccc2)cc1)Cc1nccn1C	-37	-2	44	-7	11	-1
COc1ccc(Cl)cc1C(=O)NNC(=O)CN1C(=O)C2CC=CCC2C1=O (stereo unspecified)	19	-14	-8	-1	-2	-3
CCc1ccc2[nH]c(=O)c(C(c3nnnn3Cc3ccccc3)N3CCOCC3)cc2c1 (stereo unspecified)	0	0	96*	-20	1	0

High-throughput results from PubChem.
